Bioassay records (PubChem BioAssay)
Shown are actives, neighbours in structure and some others; about 2.2% of the full set was active somewhere.
T cruzi repl = blocks replication of Trypanosoma cruzi; T. cruzi beta-gal in NIH3T3, luminescence, 90 h; inhibition, % (no concentration beside the values); hit rate 1.4% among 300,000; AID 1885;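 active = mean inhibition across valid replicates above about 55%, limit read from the data; inconclusive = mean below that limit but half or more replicates reach it; inactive = mean below it, under half of replicates reach it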;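 also: signal also drops with host cell toxicity which is not excluded here; 0% = plate median of DMSO wells and 100% = zero luminescence signal; higher percent means less beta-gal luminescence so fewer parasites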
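Assay system: NIH/3T3 host cells with β-galactosidase reporter T. cruzi; input: 5,000 host fibroblasts per well; compound: single 50 nL compound addition per well in DMSO; timing: ≥90 h infection period, 3 h prior cell attachment; measured by: GalScreen β-gal luminescence, detergent lysis, 60 min; evaluation: percent inhibition of parasite-derived β-gal signal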
Efflux pump inh = blocks antifungal efflux pumps in multiplex yeast assay; S. cerevisiae Candida pump triplex, Nile Red efflux; inhibition, % at 10 µM; hit rate 0.44% among 330,000;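 active = plate passing quality check with inhibition over a set limit, or well fluorescence over plate mean plus 4 SD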;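 also: Nile Red retained in pooled yeast measured as flow cytometry median fluorescence; 0% = buffer negative control and 100% = Enniatin B positive control; higher means more Nile Red kept so more efflux inhibition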
AI-2 QS mod = Vibrio harveyi AI-2 quorum sensing modulation; activity change, % at 7.5 µM; hit rate 0.4% among 300,000; AID 2094; Vibrio harveyi JMH597 AI-2 luminescence/OD600 ratio, 9 h; active compounds read low; strain lacks LuxN and CqsS sensors; 0 = neutral-control median; in the data active = activity change below about -75%, passing the limit was not always enough; inconclusive = no clear call, values can overlap the other calls;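 also: luminescence divided by OD600 gain over 9 h not by final OD600 alone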
PolyA inh = yeast polyadenylation inhibition; S. cerevisiae SKY197-pL101 polyadenylation reporter, beta-gal luminescence; efflux-impaired pdr1/pdr3 knockout yeast; score 100 = 6 SD above DMSO; activity score, % at 12 µM; hit rate 0.02% among 300,000;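 active = lowest replicate activity score at least 50, where 100 means six control SD above control mean; inconclusive = lowest score under 50 but half or more replicates reach 50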;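 also: yeast exposed to compound for 9 h at 30 °C; higher score means more reporter readthrough which indicates perturbed polyadenylation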
HDAC3 inh = inhibitors of human histone deacetylase 3; O15379; recombinant HDAC3, fluorogenic peptide/trypsin coupled, fluorescence; inhibition, % at 8.3 µM; hit rate 0.15% among 320,000; AID 2718; in the data active = inhibition above about 26%, passing the limit was not always enough; inconclusive = no clear call, values can overlap the other calls
Target sequence (O15379 whole entry, looked up): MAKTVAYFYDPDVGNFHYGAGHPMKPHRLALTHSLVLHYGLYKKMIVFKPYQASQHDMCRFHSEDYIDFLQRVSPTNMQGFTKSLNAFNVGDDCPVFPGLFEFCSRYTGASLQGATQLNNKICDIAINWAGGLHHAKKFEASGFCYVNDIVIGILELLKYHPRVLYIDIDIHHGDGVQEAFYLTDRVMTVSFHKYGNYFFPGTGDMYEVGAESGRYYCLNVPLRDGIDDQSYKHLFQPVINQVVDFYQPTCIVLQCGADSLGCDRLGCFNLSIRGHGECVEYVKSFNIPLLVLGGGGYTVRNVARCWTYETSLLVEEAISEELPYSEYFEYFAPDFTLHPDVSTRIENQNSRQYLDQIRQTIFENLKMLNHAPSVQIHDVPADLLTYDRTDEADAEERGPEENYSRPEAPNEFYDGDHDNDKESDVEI
* hit, by the source's call; ? = inconclusive; · = no result given.

SMILES | T cruzi repl | Efflux pump inh | AI-2 QS mod | PolyA inh | HDAC3 inh
Cc1cccc2cc(CN(Cc3cccnc3)C(=O)c3ccccc3F)c(Cl)nc12 | 60.6* | -0.1 | 0.7 | 6.4 | 2.3
CC(C)(C)OC(=O)NCCCCCNC(=O)c1[nH]cnc1C(=O)N[C@@H](Cc1ccccc1)C(=O)OC(C)(C)C | · | 0.0 | · | · | 27.7*
COC(=O)c1nc(NC(=O)c2cc(OC)c(OC)c(OC)c2)n[nH]1 | -16.8 | -0.1 | 0.8 | 22.9 | 38.8*
CCN(C(=O)c1cc2c(=O)[nH]c3ccc(C)cc3c2s1)c1cccc(C)c1 | 56.1* | 0.0 | 2.3 | -4.8 | -6.5
COc1ccc(Oc2nc(-c3ccncc3)nc3ccccc23)cc1 | 48.1 | 0.0 | 16.1 | -22.7 | -10.7
COC(=O)/C=c1/s/c(=C(\C#N)C(=O)NCc2ccco2)n(-c2ccccc2)c1=O | 9.5 | 0.0 | 14.3 | 4.8 | -4.7
Cc1cccc(OCCC(=O)NNC(=O)Cn2nc(C)cc2C)c1 | · | -0.1 | · | · | 3.1
COc1ccc(CCNC(=O)COC(=O)c2cc(OC)c(OC)cc2OC)cc1OC | -8.6 | 0.1 | 27.9 | -10.5 | 4.1
COc1ccc(CC(=O)NC(C)c2ccc(S(N)(=O)=O)cc2)cc1S(=O)(=O)N1CCOCC1 (stereo not drawn) | -2.6 | -0.1 | 12.4 | 2.4 | -0.2
CN1CCc2nc(SCc3ccc(C(C)(C)C)cc3)c(C#N)cc2C1 | 56.9* | 0.1 | 1.9 | 2.6 | -2.6
Cc1ccc(S(=O)(=O)CC(=O)c2cc(C)c(O)c(C)c2)cc1 | 20.9 | -0.5 | 18.4 | -14.9 | 5.0
CCc1cc(C(=O)N2CCN(S(=O)(=O)c3cc(C)ccc3C)CC2)sc1C | · | -0.2 | · | · | 10.3
COc1ccccc1-c1cc(C(F)(F)F)nc(S(C)(=O)=O)n1 | -60.4 | -0.1 | 33.4 | -52.1 | 10.2
O=C(Nc1ccc(-c2nc3ccccc3[nH]2)cc1)c1cccc(N2C(=O)CCC2=O)c1 | -39.0 | -0.2 | 14.7 | -6.2 | -0.3
COc1ccccc1N1CCN(C2CCCN(C(=O)c3cc(C4CC4)on3)C2)CC1 (stereo not drawn) | -2.9 | 1.1 | 28.0 | 4.1 | -7.4
COc1ccc(Nc2nc(NC(C)(C)C)nc(N3CCCC3)n2)c(OC)c1 | 46.3 | -0.1 | 51.4 | -33.5 | 0.2
CC(=S)/C=C1\Sc2ccccc2N1C | 69.1* | 0.0 | -0.6 | -21.5 | 17.8
O=C(CSCc1ccco1)c1cccs1 | -7.7 | 0.2 | 5.7 | -2.3 | 91.5*
CCC1Sc2ccc(S(=O)(=O)CCC(=O)Nc3cccc(Br)c3)cc2NC1=O (stereo not drawn) | -0.9 | 0.0 | 45.7 | -2.5 | 4.9
CCOc1ccc(CCNC(=O)c2cc(-c3ccccc3)c(N3CCOCC3)s2)cc1OCC | 25.9 | 0.1 | · | 7.0 | -3.8
O=C(O)c1cccc(CN2C(=O)SC(Nc3ccccc3)C2=O)c1 (stereo not drawn) | -19.5 | -0.1 | 37.0 | -2.7 | 7.5
COc1ccc(N(C(=O)CCl)C(C(=O)NCCc2ccccc2)c2cccs2)cc1Cl (stereo not drawn) | 62.6* | -0.2 | 17.2 | -6.0 | 12.6
O=[N+]([O-])c1cc(CN2CCCC2)c2cccnc2c1O | · | -0.2 | · | · | 11.4
O=[N+]([O-])c1ccc(S(=O)(=O)c2ccccc2)nc1 | 72.6* | 1.6 | 31.6 | 2.0 | 0.8
Clc1cccc(Cl)c1-c1noc(CN2CCOCC2)n1 | -2.8 | 0.0 | 22.7 | -9.5 | 7.8
SMILES | T cruzi repl | Efflux pump inh | AI-2 QS mod | PolyA inh | HDAC3 inh
COc1ccc(NS(=O)(=O)c2cccc(C(=O)NNC(=O)c3cc(S(N)(=O)=O)ccc3OC)c2)cc1 | -12.0 | 0.0 | -2.7 | ? | ·
COc1cccc(C(=O)Nc2nnc(-c3ccc(F)cc3)o2)c1 | -2.4 | 0.1 | -88.2* | -4.9 | 4.2
Cc1ccnc(SCC(=O)c2ccc(Br)cc2)c1C#N | 74.4* | -0.5 | 16.3 | -31.5 | -1.1
CO/C=C\C=C/c1nnn(-c2ccc(Cl)cc2)n1 | -28.7 | -0.1 | 11.3 | 15.7 | -0.8
OCC[C@@H]1C[C@H](O)[C@@H](O)[C@@]2(CCCCO2)O1 | 3.6 | -0.1 | 4.5 | 10.5 | 9.2
CC(C)(C)C(=O)Cn1ncc(Br)c(Br)c1=O | 61.3* | · | -0.3 | 5.4 | ·
N=c1c2c(-c3ccccc3)c(-c3ccccc3)n(Cc3ccco3)c2ncn1CCCO | 64.7* | 0.1 | -5.2 | 7.8 | 2.4
Cc1ccc(S(=O)(=O)c2cnc3cc(C)nn3c2N)cc1 | -0.8 | 0.4 | -89.9* | -2.6 | 0.7
COc1ccc(N(CC(=O)NCCC2=CCCCC2)S(=O)(=O)c2ccc(C)cc2)cc1 | 61.9* | -0.2 | 19.3 | 3.0 | 4.7
Cc1cc(C)c2cc(CN(Cc3cccnc3)C(=O)c3ccc(F)cc3)c(Cl)nc2c1 | 59.4* | 0.1 | 14.3 | -15.1 | ·
